# Measurements as given in ChEMBL document CHEMBL3864121, “Development of ebsulfur analogues as potent antibacterials against methicillin-resistant Staphylococcus aureus” (Bioorg Med Chem, 2016).
# Calls of active or inactive are those of the source. The calls are words filed in the database; no cut-off is given here.
# Tested on: Staphylococcus aureus
# Assay: Antibacterial activity against methicillin-resistant Staphylococcus aureus S17 measured after overnight incubation by broth double-dilution method
# Type: functional
# Details: not given
# Summary of the method: (§1)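 MIC by broth double-dilution in liquid Mueller-Hinton medium. Values are reported in µg/mL.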
row,Compound,MIC [µg/mL]
1,CC(C)Cn1sc2ccccc2c1=O,7.8
2,O=c1c2ccccc2sn1-c1cccc(Br)c1,3.9

# Tested on: Staphylococcus aureus
# Assay: Antibacterial activity against methicillin-resistant Staphylococcus aureus NRS77 measured after overnight incubation by broth double-dilution method
# Type: functional
# Details: not given
# Summary of the method: as §1
row,Compound,MIC [µg/mL]
1,CC(C)Cn1sc2ccccc2c1=O,7.8
2,O=c1c2ccccc2sn1-c1cccc(Br)c1,3.9

# Tested on: Staphylococcus aureus
# Assay: Antibacterial activity against methicillin-resistant Staphylococcus aureus C16 measured after overnight incubation by broth double-dilution method
# Type: functional
# Details: not given
# Summary of the method: as §1
row,Compound,MIC [µg/mL]
1,CC(C)Cn1sc2ccccc2c1=O,7.8
2,O=c1c2ccccc2sn1-c1cccc(Br)c1,3.9

# Tested on: Staphylococcus aureus
# Assay: Antibacterial activity against methicillin-resistant Staphylococcus aureus C2 measured after overnight incubation by broth double-dilution method
# Type: functional
# Details: not given
# Summary of the method: as §1
row,Compound,MIC [µg/mL]
1,CC(C)Cn1sc2ccccc2c1=O,7.8
2,O=c1c2ccccc2sn1-c1cccc(Br)c1,3.9

# Tested on: Staphylococcus aureus
# Assay: Antibacterial activity against methicillin-resistant Staphylococcus aureus G6 measured after overnight incubation by broth double-dilution method
# Type: functional
# Details: not given
# Summary of the method: as §1
row,Compound,MIC [µg/mL]
1,CC(C)Cn1sc2ccccc2c1=O,7.8
2,O=c1c2ccccc2sn1-c1cccc(Br)c1,3.9

# Tested on: Enterococcus
# Assay: Antibacterial activity against Vancomycin-resistant Enterococcus measured after overnight incubation by broth double-dilution method
# Type: functional
# Details: not given
# Summary of the method: as §1
row,Compound,MIC [µg/mL]
1,CC(C)Cn1sc2ccccc2c1=O,3.9
2,O=c1c2ccccc2sn1-c1cccc(Br)c1,7.8

# Tested on: Mycolicibacterium smegmatis
# Assay: Antibacterial activity against Mycobacterium smegmatis MC2-155 measured after overnight incubation by broth double-dilution method
# Type: functional
# Details: str. MC2 155
# Summary of the method: as §1
row,Compound,MIC [µg/mL]
1,CC(C)Cn1sc2ccccc2c1=O,3.9
2,O=c1c2ccccc2sn1-c1cccc(Br)c1,3.9

# Tested on: Staphylococcus aureus
# Assay: Antibacterial activity against methicillin-sensitive Staphylococcus aureus ATCC 6538 measured after overnight incubation by broth double-dilution method
# Type: functional
# Details: not given
# Summary of the method: as §1
row,Compound,MIC [µg/mL]
1,CC(C)Cn1sc2ccccc2c1=O,7.8
2,O=c1c2ccccc2sn1-c1cccc(Br)c1,7.8

# Tested on: Staphylococcus aureus
# Assay: Antibacterial activity against methicillin-resistant Staphylococcus aureus G1 measured after overnight incubation by broth double-dilution method
# Type: functional
# Details: not given
# Summary of the method: as §1
row,Compound,MIC [µg/mL]
1,CC(C)Cn1sc2ccccc2c1=O,3.9
2,O=c1c2ccccc2sn1-c1cccc(Br)c1,3.9

# Tested on: Staphylococcus aureus
# Assay: Antibacterial activity against methicillin-resistant Staphylococcus aureus G12 measured after overnight incubation by broth double-dilution method
# Type: functional
# Details: not given
# Summary of the method: as §1
row,Compound,MIC [µg/mL]
1,CC(C)Cn1sc2ccccc2c1=O,7.8
2,O=c1c2ccccc2sn1-c1cccc(Br)c1,7.8

# Tested on: Staphylococcus aureus
# Assay: Antibacterial activity against methicillin-resistant Staphylococcus aureus USA300 measured after overnight incubation by broth double-dilution method
# Type: functional
# Details: not given
# Summary of the method: as §1
row,Compound,MIC [µg/mL]
1,CC(C)Cn1sc2ccccc2c1=O,7.8
2,O=c1c2ccccc2sn1-c1cccc(Br)c1,3.9

# Tested on: Staphylococcus aureus
# Assay: Antibacterial activity against methicillin-resistant Staphylococcus aureus BRS3 measured after overnight incubation by broth double-dilution method
# Type: functional
# Details: not given
# Summary of the method: as §1
row,Compound,MIC [µg/mL]
1,CC(C)Cn1sc2ccccc2c1=O,7.8
2,O=c1c2ccccc2sn1-c1cccc(Br)c1,7.8

# Tested on: Staphylococcus aureus
# Assay: Antibacterial activity against methicillin-resistant Staphylococcus aureus C1 measured after overnight incubation by broth double-dilution method
# Type: functional
# Details: not given
# Summary of the method: as §1
row,Compound,MIC [µg/mL]
1,CC(C)Cn1sc2ccccc2c1=O,7.8
2,O=c1c2ccccc2sn1-c1cccc(Br)c1,3.9

# Tested on: Staphylococcus aureus
# Assay: Antibacterial activity against methicillin-resistant Staphylococcus aureus S22 using 1 10^6CFU/ml measured after overnight incubation by broth double-dilution method
# Type: functional
# Details: not given
row,Compound,Activity
1,O=c1c2ccccc2sn1-c1cccc(Br)c1,Active

# Tested on: Staphylococcus aureus
# Assay: Antibacterial activity against methicillin-sensitive Staphylococcus aureus ATCC 25923 measured after overnight incubation by broth double-dilution method
# Type: functional
# Details: not given
# Summary of the method: as §1
row,Compound,MIC [µg/mL]
1,CC(C)Cn1sc2ccccc2c1=O,125
2,O=c1c2ccccc2sn1-c1cccc(Br)c1,7.8

# Tested on: Staphylococcus aureus
# Assay: Antibacterial activity against methicillin-resistant Staphylococcus aureus S22 measured after overnight incubation by broth double-dilution method
# Type: functional
# Details: not given
# Summary of the method: as §1
row,Compound,MIC [µg/mL]
1,CC(C)Cn1sc2ccccc2c1=O,7.8
2,O=c1c2ccccc2sn1-c1cccc(Br)c1,> 125

# Tested on: Staphylococcus epidermidis
# Assay: Antibacterial activity against Staphylococcus epidermidis ATCC 35984 measured after overnight incubation by broth double-dilution method
# Type: functional
# Details: RP62A
# Summary of the method: (§2)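 MIC by broth double-dilution in Mueller-Hinton medium. Re-testing at the time-kill inoculum used 1×10^6 CFU/mL.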
row,Compound,MIC [µg/mL]
1,CC(C)Cn1sc2ccccc2c1=O,7.8
2,O=c1c2ccccc2sn1-c1cccc(Br)c1,3.9

# Tested on: Enterococcus faecalis
# Assay: Antibacterial activity against Enterococcus faecalis ATCC 29212 measured after overnight incubation by broth double-dilution method
# Type: functional
# Details: not given
# Summary of the method: as §2
row,Compound,MIC [µg/mL]
1,CC(C)Cn1sc2ccccc2c1=O,7.8
2,O=c1c2ccccc2sn1-c1cccc(Br)c1,15.6

# Tested on: Staphylococcus aureus
# Assay: Antibacterial activity against methicillin-resistant Staphylococcus aureus C19 measured after overnight incubation by broth double-dilution method
# Type: functional
# Details: not given
# Summary of the method: as §1
row,Compound,MIC [µg/mL]
1,CC(C)Cn1sc2ccccc2c1=O,7.8
2,O=c1c2ccccc2sn1-c1cccc(Br)c1,3.9

# Tested on: Staphylococcus aureus
# Assay: Antibacterial activity against methicillin-resistant Staphylococcus aureus USA600 measured after overnight incubation by broth double-dilution method
# Type: functional
# Details: not given
# Summary of the method: as §1
row,Compound,MIC [µg/mL]
1,CC(C)Cn1sc2ccccc2c1=O,7.8
2,O=c1c2ccccc2sn1-c1cccc(Br)c1,7.8

# Tested on: Staphylococcus aureus
# Assay: Antibacterial activity against methicillin-resistant Staphylococcus aureus C7 measured after overnight incubation by broth double-dilution method
# Type: functional
# Details: not given
# Summary of the method: as §1
row,Compound,MIC [µg/mL]
1,CC(C)Cn1sc2ccccc2c1=O,7.8
2,O=c1c2ccccc2sn1-c1cccc(Br)c1,3.9

# Tested on: Staphylococcus aureus
# Assay: Antibacterial activity against methicillin-resistant Staphylococcus aureus NRS51 measured after overnight incubation by broth double-dilution method
# Type: functional
# Details: not given
# Summary of the method: as §1
row,Compound,MIC [µg/mL]
1,CC(C)Cn1sc2ccccc2c1=O,7.8
2,O=c1c2ccccc2sn1-c1cccc(Br)c1,3.9

# Tested on: Staphylococcus aureus
# Assay: Antibacterial activity against methicillin-resistant Staphylococcus aureus S24 measured after overnight incubation by broth double-dilution method
# Type: functional
# Details: not given
# Summary of the method: as §1
row,Compound,MIC [µg/mL]
1,CC(C)Cn1sc2ccccc2c1=O,7.8
2,O=c1c2ccccc2sn1-c1cccc(Br)c1,3.9

# Tested on: Listeria monocytogenes
# Assay: Antibacterial activity against Listeria monocytogenes ATCC 19115 measured after overnight incubation by broth double-dilution method
# Type: functional
# Details: not given
# Summary of the method: as §2
row,Compound,MIC [µg/mL]
1,CC(C)Cn1sc2ccccc2c1=O,> 125
2,O=c1c2ccccc2sn1-c1cccc(Br)c1,3.9

# Tested on: Staphylococcus aureus
# Assay: Antibacterial activity against methicillin-resistant Staphylococcus aureus USA100 measured after overnight incubation by broth double-dilution method
# Type: functional
# Details: not given
# Summary of the method: as §1
row,Compound,MIC [µg/mL]
1,CC(C)Cn1sc2ccccc2c1=O,7.8
2,O=c1c2ccccc2sn1-c1cccc(Br)c1,3.9

# Tested on: Staphylococcus aureus
# Assay: Antibacterial activity against methicillin-sensitive Staphylococcus aureus ATCC 29213 measured after overnight incubation by broth double-dilution method
# Type: functional
# Details: not given
# Summary of the method: as §1
row,Compound,MIC [µg/mL]
1,CC(C)Cn1sc2ccccc2c1=O,15.6
2,O=c1c2ccccc2sn1-c1cccc(Br)c1,3.9

# Tested on: Staphylococcus aureus
# Assay: Antibacterial activity against methicillin-resistant Staphylococcus aureus 1 measured after overnight incubation by broth double-dilution method
# Type: functional
# Details: not given
# Summary of the method: as §1
row,Compound,MIC [µg/mL]
1,CC(C)Cn1sc2ccccc2c1=O,7.8
2,O=c1c2ccccc2sn1-c1cccc(Br)c1,7.8

# Tested on: Staphylococcus aureus
# Assay: Antibacterial activity against methicillin-resistant Staphylococcus aureus C14 measured after overnight incubation by broth double-dilution method
# Type: functional
# Details: not given
# Summary of the method: as §1
row,Compound,MIC [µg/mL]
1,CC(C)Cn1sc2ccccc2c1=O,7.8
2,O=c1c2ccccc2sn1-c1cccc(Br)c1,7.8

# Tested on: Staphylococcus aureus
# Assay: Antibacterial activity against methicillin-resistant Staphylococcus aureus ATCC 33591 measured after overnight incubation by broth double-dilution method
# Type: functional
# Details: not given
# Summary of the method: as §1
row,Compound,MIC [µg/mL]
1,CC(C)Cn1sc2ccccc2c1=O,> 125
2,O=c1c2ccccc2sn1-c1cccc(Br)c1,2

# Tested on: Staphylococcus aureus
# Assay: Antibacterial activity against methicillin-resistant Staphylococcus aureus G14 measured after overnight incubation by broth double-dilution method
# Type: functional
# Details: not given
# Summary of the method: as §1
row,Compound,MIC [µg/mL]
1,CC(C)Cn1sc2ccccc2c1=O,7.8
2,O=c1c2ccccc2sn1-c1cccc(Br)c1,7.8

# Tested on: Staphylococcus aureus
# Assay: Antibacterial activity against methicillin-resistant Staphylococcus aureus USA200 measured after overnight incubation by broth double-dilution method
# Type: functional
# Details: not given
# Summary of the method: as §1
row,Compound,MIC [µg/mL]
1,CC(C)Cn1sc2ccccc2c1=O,7.8
2,O=c1c2ccccc2sn1-c1cccc(Br)c1,7.8

# Tested on: Staphylococcus aureus
# Assay: Antibacterial activity against methicillin-resistant Staphylococcus aureus S14 measured after overnight incubation by broth double-dilution method
# Type: functional
# Details: not given
# Summary of the method: as §1
row,Compound,MIC [µg/mL]
1,CC(C)Cn1sc2ccccc2c1=O,2
2,O=c1c2ccccc2sn1-c1cccc(Br)c1,0.5

# Tested on: Staphylococcus aureus
# Assay: Antibacterial activity against methicillin-resistant Staphylococcus aureus 2 measured after overnight incubation by broth double-dilution method
# Type: functional
# Details: not given
# Summary of the method: as §1
row,Compound,MIC [µg/mL]
1,CC(C)Cn1sc2ccccc2c1=O,15.6
2,O=c1c2ccccc2sn1-c1cccc(Br)c1,3.9

# Tested on: Enterococcus faecium
# Assay: Antibacterial activity against Enterococcus faecium BM4105-RF measured after overnight incubation by broth double-dilution method
# Type: functional
# Details: not given
# Summary of the method: as §1
row,Compound,MIC [µg/mL]
1,CC(C)Cn1sc2ccccc2c1=O,7.8
2,O=c1c2ccccc2sn1-c1cccc(Br)c1,15.6

# Tested on: Staphylococcus aureus
# Assay: Antibacterial activity against methicillin-resistant Staphylococcus aureus NRS4 measured after overnight incubation by broth double-dilution method
# Type: functional
# Details: not given
# Summary of the method: as §1
row,Compound,MIC [µg/mL]
1,CC(C)Cn1sc2ccccc2c1=O,7.8
2,O=c1c2ccccc2sn1-c1cccc(Br)c1,7.8

# Tested on: Enterococcus faecalis
# Assay: Antibacterial activity against Enterococcus faecalis ATCC 49533 measured after overnight incubation by broth double-dilution method
# Type: functional
# Details: not given
# Summary of the method: as §2
row,Compound,MIC [µg/mL]
1,CC(C)Cn1sc2ccccc2c1=O,15.6
2,O=c1c2ccccc2sn1-c1cccc(Br)c1,> 125
